This is an account of results in ChEMBL document CHEMBL3877317, “Quinazolinone derivatives: Synthesis and comparison of inhibitory mechanisms on α-glucosidase” (Bioorg Med Chem, 2017).

Usually Ki stands for a dissociation constant, usually derived from enzyme kinetics or from competition with a known ligand. Read a low Ki as tighter binding. As usually defined, the IC50 is the point on the concentration scale where inhibition reaches its midpoint. A higher IC50 goes with weaker potency.

Experiment [1] can be described thus: Non-competitive inhibition of Saccharomyces cerevisiae alpha-glucosidase type 1 using p-nitro-phenyl-alpha-D-glucopyranoside as substrate preincubated for 10 mins followed by substrate addition measured after 5 mins every 10 secs by Lineweaver-Burk plot analysis. In short, it runs like this:
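Same pNPG assay (0.1 M potassium phosphate pH 6.8, A405 every 10 s, ambient temperature), inhibitor 0-24 µM (or 0-16 µM). Inhibition type assigned from Lineweaver-Burk plots. KI taken from the secondary plot.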

The subject of experiment [2] is Saccharomyces cerevisiae. As to the kind of experiment: Binding affinity to Saccharomyces cerevisiae alpha-glucosidase type 1 assessed as Stern-Volmer quenching constant at 25 degC by fluorescence spectrophotometric method. In short, it runs like this: (§1)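 Fluorescence quenching: enzyme (0.1 mg/mL, 50 µL) mixed with sample at varied concentrations in 0.1 mM sodium phosphate buffer, 25 °C. Excitation 280 nm, emission scanned 300-500 nm. F0/F plotted against [Q] and fitted to the Stern-Volmer equation (F0/F = 1 + Kqτ0[Q] = 1 + Ksv[Q]) to give Ksv and Kq.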

Experiment [3] concerns Saccharomyces cerevisiae. The experiment can be described thus: Binding affinity to Saccharomyces cerevisiae alpha-glucosidase type 1 at 25 degC by fluorescence spectrophotometric method.
Experiment [4] has as its system Saccharomyces cerevisiae. The experiment can be described thus: Reversible inhibition of Saccharomyces cerevisiae alpha-glucosidase type 1 at 8 to 24 uM using p-nitro-phenyl-alpha-D-glucopyranoside as substrate preincubated for 10 mins followed by substrate addition measured after 5 mins every 10 secs.
A short description of experiment [5]: Inhibition of Saccharomyces cerevisiae alpha-glucosidase type 1 using p-nitro-phenyl-alpha-D-glucopyranoside as substrate preincubated for 10 mins followed by substrate addition measured after 5 mins every 10 secs. In short, it runs like this: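 Enzyme (7 U/mL, 50 µL) with sample at varied concentrations, then 5 mM pNPG (200 µL) in 0.1 M potassium phosphate pH 6.8. A405 read every 10 s at ambient temperature. Relative activity = slope with inhibitor / slope without × 100. Acarbose as positive control.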

Experiment [6] has as its system Saccharomyces cerevisiae. The experiment can be described thus: Binding affinity to Saccharomyces cerevisiae alpha-glucosidase type 1 assessed as fluorescence quenching by measuring relative fluorescence intensity at 60 uM by fluorescence spectrophotometric method. In short, it runs like this: (§2)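 Intrinsic enzyme fluorescence (peak 330 nm) recorded with excitation 280 nm, emission 300-500 nm, 25 °C. Enzyme 0.1 mg/mL in 0.1 mM sodium phosphate buffer; compound series 0-50 µM or 0-60 µM. Relative intensity expressed as F/F0 against enzyme alone.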

Experiment [7] concerns Saccharomyces cerevisiae. The experiment can be described thus: Binding affinity to Saccharomyces cerevisiae alpha-glucosidase type 1 assessed as quenching velocity constant of biomolecular reaction at 25 degC by fluorescence spectrophotometric method. In short, it runs like this:
as §1

Experiment [8] relates to Saccharomyces cerevisiae. As to the kind of experiment: Binding affinity to Saccharomyces cerevisiae alpha-glucosidase type 1 assessed as fluorescence quenching by measuring relative fluorescence intensity at 50 uM by fluorescence spectrophotometric method. A digest of the protocol:
as §2

Activity calls are given as the source filed them. The rule behind the calls is not given here. Where only a bound is given, the exact number is not on record here.

On to `O=c1[nH]c(-c2ccc(Br)cc2)nc2ccccc12`, for which the Ki in experiment [1] stood at 10.6 µM. For the same compound, in the experiment with Saccharomyces cerevisiae [2], the KSV stood at 7.26 ×10³ L/mol. Further, the K in the experiment on Saccharomyces cerevisiae [3] was 1.25 ×10⁴ L/mol. For the same compound, in the experiment with Saccharomyces cerevisiae [4], the inhibition entry is “Active”. Moreover, the IC50 in experiment [5] worked out at 15.6 µM. Moreover, in the experiment with Saccharomyces cerevisiae [6], the Activity came to 69.3%. Also, the Kq in the experiment on Saccharomyces cerevisiae [7] was 7.26 ×10¹¹ L/mol.s.

`O=c1[nH]c(-c2ccc(Cl)cc2)nc2ccccc12`: the Ki in experiment [1] stood at 9.1 µM. In addition, the KSV with Saccharomyces cerevisiae [2] is 3.1 ×10⁴ L/mol. The Activity in the experiment on Saccharomyces cerevisiae [8] was 39.3%. The K in the experiment on Saccharomyces cerevisiae [3] came to 1.78 ×10⁴ L/mol. For the same compound, in the experiment on Saccharomyces cerevisiae [4], the inhibition result is “Active”. The compound also came in with an IC50 in experiment [5] of 12.5 µM. In addition, the Kq with Saccharomyces cerevisiae [7] came to 3.1 ×10¹² L/mol.s.

In experiment [5], `C[C@H]1O[C@H](O[C@H]2[C@H](O)[C@@H](O)[C@@H](O[C@H]3[C@H](O)[C@@H](O)C(O)O[C@@H]3CO)O[C@@H]2CO)[C@H](O)[C@@H](O)[C@@H]1N[C@H]1C=C(CO)[C@@H](O)[C@H](O)[C@H]1O` (stereo partly specified) [ACARBOSE] yielded an IC50 of 475 µM.

`Oc1nc(-c2ccc(F)cc2)nc2ccccc12` registered an IC50 in experiment [5] greater than 57.2 µM.
